Assay results: ChEMBL document CHEMBL4145448, “Broad activity of diphenyleneiodonium analogues against Mycobacterium tuberculosis, malaria parasites and bacterial pathogens” (Eur J Med Chem, 2018)

Tests used:
[1] = Selectivity index, ratio of CC50 for human HepG2 cells in presence of 1% FBS to MIC for Klebsiella pneumoniae isolate M320445; type: toxicity; details: read-out: Selectivity Index
[2] = Selectivity index, ratio of CC50 for human HepG2 cells in presence of 1% FBS to MIC for Acinetobacter baumannii isolate 07AC-336; type: toxicity; details: read-out: Selectivity Index
[3] = Selectivity index, ratio of CC50 for human HepG2 cells in presence of 1% FBS to MIC for Pseudomonas aeruginosa isolate M146201; type: toxicity; details: read-out: Selectivity Index
Outline: (§1)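 Selectivity index is CC50 (1% FBS) divided by MIC. […] They then got compound at 300 to 0.14 µM (3-fold steps) for 24 h at 37 °C, 5% CO2. Resazurin (10 µM, 2 h) was read at ex/em 560/590 in duplicate wells. For MIC, CLSI broth microdilution was run in CaMHB with ~10^6 cfu/mL inoculum and 0–128 µM compound.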

[4] = test system: Acinetobacter baumannii; assay: Antibacterial activity against Acinetobacter baumannii isolate 246-01-C after 18 hrs by broth microdilution method; type: functional
Outline: (§2)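 Broth microdilution per CLSI in cation-adjusted Mueller-Hinton broth. 100 µL inoculum (~10^6 cfu/mL in CaMHB) mixed with 100 µL CaMHB containing compound, 0 to 128 µM. Incubated 18 h at 37 °C. MIC taken as the lowest concentration with no visible growth. Polymyxin B served as positive control. Isolates were stored at -80 °C in tryptone soy broth with 20% glycerol.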

[5] = test system: Acinetobacter baumannii; assay: Antibacterial activity against Acinetobacter baumannii ATCC 17978 col10 after 18 hrs by broth microdilution method; type: functional; details: ATCC 17978 col10, 18 h; outline: as §2
[6] = test system: Acinetobacter baumannii; assay: Antibacterial activity against Acinetobacter baumannii isolate 07AC-336 after 18 hrs by broth microdilution method; type: functional; details: isolate 07AC-336, 18 h; outline: as §2
[7] = test system: Pseudomonas aeruginosa; assay: Antibacterial activity against Pseudomonas aeruginosa isolate M146201 after 18 hrs by broth microdilution method; type: functional; details: isolate M146201, 18 h; outline: as §2
[8] = Selectivity index, ratio of CC50 for human HepG2 cells in presence of 1% FBS to MIC for vancomycin-resistant Staphylococcus aureus ATCC 700699; type: toxicity; details: read-out: Selectivity Index; outline: as §1
[9] = Selectivity index, ratio of CC50 for human HepG2 cells in presence of 1% FBS to MIC for Acinetobacter baumannii ATCC 17978; type: toxicity; details: read-out: Selectivity Index
[10] = test system: Staphylococcus aureus; assay: Antibacterial activity against methicillin-resistant Staphylococcus aureus ATCC 43300 after 18 hrs by broth microdilution method; type: functional; details: ATCC 43300, 18 h; outline: as §2
[11] = Selectivity index, ratio of CC50 for human HepG2 cells in presence of 1% FBS to MIC for vancomycin-resistant Enterococcus faecium ATCC 700221; type: toxicity; details: read-out: Selectivity Index; outline: as §1
[12] = Selectivity index, ratio of CC50 for human HepG2 cells in presence of 1% FBS to MIC for Mycobacterium tuberculosis H37Rv ATCC 25618; type: toxicity; details: read-out: Selectivity Index
[13] = test system: Pseudomonas aeruginosa; assay: Antibacterial activity against Pseudomonas aeruginosa ATCC 27853 after 18 hrs by broth microdilution method; type: functional; details: ATCC 27853, 18 h; outline: as §2
[14] = Selectivity index, ratio of CC50 for human HepG2 cells in presence of 1% FBS to MIC for Acinetobacter baumannii ATCC 17978 col10; type: toxicity; details: read-out: Selectivity Index
[15] = Selectivity index, ratio of CC50 for human HepG2 cells in presence of 1% FBS to MIC for Pseudomonas aeruginosa QLD PSA 1; type: toxicity; details: read-out: Selectivity Index; outline: as §1
[16] = Selectivity index, ratio of CC50 for human HepG2 cells in presence of 1% FBS to MIC for Acinetobacter baumannii isolate 246-01-C; type: toxicity; details: read-out: Selectivity Index
[17] = Selectivity index, ratio of CC50 for human HepG2 cells in presence of 1% FBS to MIC for Klebsiella pneumoniae ATCC 13883; type: toxicity; details: read-out: Selectivity Index
[18] = Selectivity index, ratio of CC50 for human HepG2 cells in presence of 1% FBS to MIC for methicillin-resistant Staphylococcus aureus ATCC 43300; type: toxicity; details: read-out: Selectivity Index; outline: as §1
[19] = test system: Pseudomonas aeruginosa; assay: Antibacterial activity against Pseudomonas aeruginosa isolate 912 after 18 hrs by broth microdilution method; type: functional; details: isolate 912, 18 h; outline: as §2
[20] = Selectivity index, ratio of CC50 for human HepG2 cells in presence of 1% FBS to MIC for Escherichia coli N2381; type: toxicity; details: read-out: Selectivity Index
[21] = test system: Klebsiella pneumoniae; assay: Antibacterial activity against Klebsiella pneumoniae ATCC 13883 after 18 hrs by broth microdilution method; type: functional; details: ATCC 13883, 18 h; outline: as §2
[22] = test system: Acinetobacter baumannii; assay: Antibacterial activity against Acinetobacter baumannii ATCC 19606 after 18 hrs by broth microdilution method; type: functional; details: ATCC 19606 = CIP 70.34 = JCM 6841, 18 h; outline: as §2

SMILES | selectivity ratio [1] | selectivity ratio [2] | selectivity ratio [3] | MIC [4] | MIC [5] | MIC [6] | MIC [7] | selectivity ratio [8] | selectivity ratio [9] | MIC [10] | selectivity ratio [11] | selectivity ratio [12] | MIC [13] | selectivity ratio [14] | selectivity ratio [15] | selectivity ratio [16] | selectivity ratio [17] | selectivity ratio [18] | MIC [19] | selectivity ratio [20] | further results
COc1ccc2c(c1)[I+]c1ccccc1-2 | 0.11 | > 0.11 | 0.11 | 35 µM | 2.2 µM | > 70 µM | 70 µM | 0.78 | 0.39 | 4.4 µM | 1.6 | 24 | > 70 µM | 3.1 | 0.11 | 0.21 | > 0.11 | 1.6 | > 70 µM | 0.21 | MIC [21]: > 70 µM; MIC [22]: 18 µM
Cc1ccc2c(c1)-c1ccccc1[I+]2 | 0.52 | 2.2 | 1 | 9 µM | 1.1 µM | 18 µM | 36 µM | 2.2 | 4.2 | 9 µM | 8.3 | 66 | > 73 µM | 33 | 1 | 4.2 | 0.52 | 4.2 | 9 µM | 0.52 | MIC [21]: 72 µM; MIC [22]: 18 µM
c1ccc2c(c1)[I+]c1c-2ccc2ccccc12 | 0.04 | 0.09 | 0.09 | 4.2 µM | 0.52 µM | 8.4 µM | 8.4 µM | 0.17 | 0.69 | 2.1 µM | 0.69 | 2.4 | 8.4 µM | 1.4 | 0.17 | 0.17 | 0.09 | 0.34 | 2.1 µM | 0.09 | MIC [21]: 8.4 µM; MIC [22]: 4.2 µM
Fc1ccc2c(c1)-c1ccccc1[I+]2 | 0.67 | 1.3 | 2.7 | 4.5 µM | 0.56 µM | 9.1 µM | 4.5 µM | 1.3 | 5.3 | 4.5 µM | 2.7 | 41 | 18 µM | 2 | 0.67 | 2.7 | 0.67 | 2.7 | 2.2 µM | 0.67 | MIC [21]: 18 µM; MIC [22]: 4.5 µM
Cc1cccc2c1-c1ccccc1[I+]2 | 0.07 | 1.2 | 1.2 | 2.3 µM | 0.57 µM | 2.2 µM | 2.3 µM | 0.07 | 2.3 | 36 µM | 1.2 | 19 | 18 µM | 4.6 | 0.58 | 1.2 | 0.14 | 0.07 | 1.1 µM | 0.14 | MIC [21]: 18 µM; MIC [22]: 2.3 µM
Fc1ccc2c(c1)[I+]c1ccccc1-2 | 0.16 | 0.66 | 2.6 | 4.5 µM | 0.56 µM | 8.9 µM | 2.2 µM | 0.66 | 5.3 | 2.2 µM | 2.6 | 20 | 8.9 µM | 11 | 0.66 | 2.6 | 0.16 | 2.6 | 1.1 µM | 0.08 | MIC [21]: 36 µM; MIC [22]: 4.5 µM
COc1ccc2c(c1)-c1ccccc1[I+]2 | 0.29 | 0.29 | 0.29 | 35 µM | 4.4 µM | 70 µM | 70 µM | 0.58 | 1.2 | 18 µM | 4.6 | 19 | > 70 µM | 4.6 | 0.29 | 0.58 | 0.29 | 1.5 | 8.7 µM | > 0.29 | MIC [21]: 70 µM; MIC [22]: 35 µM
N#Cc1ccc2c(c1)[I+]c1ccccc1-2 | 0.09 | > 0.05 | 0.19 | 18 µM | 2.2 µM | > 71 µM | 18 µM | 0.37 | 0.75 | 4.4 µM | 1.5 | 12 | 35 µM | 1.5 | 0.37 | 0.19 | 0.19 | 0.75 | 4.4 µM | 0.05 | MIC [21]: 18 µM; MIC [22]: 18 µM
COc1cccc2c1-c1ccccc1[I+]2 | 0.55 | 0.55 | > 0.55 | 70 µM | 35 µM | 70 µM | > 70 µM | 1.1 | 1.1 | 35 µM | 4.4 | 8.8 | > 70 µM | 1.1 | > 0.55 | 0.55 | > 0.55 | 1.1 | 70 µM | 0.55 | MIC [21]: > 70 µM; MIC [22]: 35 µM
Clc1ccc2c(c1)[I+]c1ccccc1-2 | 0.13 | 0.51 | 0.51 | 2.2 µM | < 0.27 µM | 2.2 µM | 2.2 µM | 0.51 | 2 | 2.2 µM | 1 | 3.9 | 8.7 µM | < 4.1 | 0.51 | 0.51 | 0.13 | 0.51 | 1.1 µM | 0.13 | MIC [21]: 8.7 µM; MIC [22]: 2.2 µM
Clc1ccc2c(c1)-c1ccccc1[I+]2 | 0.47 | 1.9 | 3.7 | 4.3 µM | 0.5 µM | 8.7 µM | 4.3 µM | 3.7 | 7.5 | 2.2 µM | 1.9 | 30 | 8.7 µM | 30 | 1.9 | 3.7 | 1.9 | 7.5 | 4.3 µM | 0.93 | MIC [21]: 8.7 µM; MIC [22]: 4.3 µM
